# The source made the active and inactive calls. The rule behind the calls is not given here.
# Columns and labels:
# [1] = tested on: Hemoglobin HbA (Homo sapiens), P69905+P68871 [E7V]; assay: (§1) Induction of R-state stabilization of Hb betaGlu6Val mutant in sickle disease patient purified HbS/HbA mixture assessed as change from baseline of partial pressure of O2 at which HbS is 50% saturated with O2 at 30 uM preincubated for 45 mins followed by oxygenation for 10 mins and subsequent deoxygenation by hemoximetry relative to control
# Outline: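 Oxygen equilibrium curves were run on a Hemox Analyzer using Hb purified from sickle disease blood (an HbA/HbS mixture) at 25 μM. Compound was tested at 30 μM, or at 500 μM where noted. The read-out was the % change from baseline in the pO2 at which HbS is 50% saturated (Δp50).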
# [2] = tested on: Hemoglobin HbA (Homo sapiens), P69905+P68871 [E7V]; assay: (§2) Induction of R-state stabilization of Hb betaGlu6Val mutant in sickle cell disease transfused human whole blood assessed as change from baseline of partial pressure of O2 at which HbS is 50% saturated with O2 at 1 mM preincubated for 45 mins followed by 20 mins oxygenation/deoxygenation cycle by hemoximetry relative to control
# Outline: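 Whole blood from transfused SCD subjects, at 20% hematocrit (Hb 1 mM), was run with compound at 1 mM. Oxygen equilibrium curves were measured by hemoximetry. The value is the % change from baseline in the pO2 giving 50% O2 saturation (Δp50).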
# [3] = organism: Homo sapiens; assay: Induction of R-state stabilization of sickle cell Hb betaGlu6Val mutant purified from sickle cell patient assessed as inhibition of KH2PO4-induced polymerization by measuring change from baseline of delay time for onset of polymerization at 75 uM preincubated for 1 hr followed by deoxygenation for …; parameters: scale not given: the % may be the effect or the level left
# [4] = tested on: Hemoglobin HbA (Homo sapiens), P69905+P68871 [E7V]; assay: as §2, with “sickle” for “sickle cell”, “patient purified HbS/HbA mixture” for “transfused human whole blood”, “5” for “1”
# [5] = tested on: Hemoglobin HbA (Homo sapiens), P69905+P68871 [E7V]; assay: as §1, with “100” for “30”, “20” for “oxygenation for 10”, “oxygenation/deoxygenation cycle” for “and subsequent deoxygenation”
# [6] = tested on: Blood; assay: Half life in Sprague-Dawley rat blood at 7.2 to 120 mg/kg, po by LC-MS/MS analysis; type: ADME, organism-based; details: in vivo
# [7] = tested on: Rattus norvegicus; assay: Dose normalized AUC (0 to infinity) in Sprague-Dawley rat at 7.2 to 120 mg/kg, po by LC-MS/MS analysis; type: ADME, organism-based; details: in vivo
# Outline: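 Rat oral PK: AUC(0–∞) divided by the oral dose, expressed as (ng·h/mL)/(mg/kg).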
SMILES,Activity [1] [%],further results
COC(=O)c1cc(COc2cnc(OC)cc2C=O)c2nccn2c1,16.4,
COc1cc(C=O)c(OCc2cncc(-c3ccn[nH]3)c2)cn1,9,
CC(C)n1nccc1-c1ncccc1COc1cnc(OC(F)F)cc1C=O,43.1,Activity [2]: 49.7%; Activity [3]: 73.1%
COc1cc(C=O)c(OCc2c(-c3cc[nH]n3)ccn3ccnc23)cn1,29.1,
COc1cc(C=O)c(OCc2cncc(-c3nnn[nH]3)c2)cn1,21.9,
O=Cc1ccc(CO)o1,,Activity [4]: Active
COc1cc(C=O)c(OCc2cccnc2-c2c(C)cnn2C)cn1,27.4,Activity [3]: 64.5%
COc1ccc(OCc2cccn3ccnc23)c(C=O)c1,33,Activity [5]: Active
CC(C)n1nccc1-c1ncccc1COc1cccnc1C=O,53.3,t1/2 [6]: 42 min; Activity [2]: 56.4%; Activity [3]: 70.3%; AUC/dose [7]: 34.2 ng·h/mL/mg/kg

# Continued, in another order:
Activity [1] [%],SMILES,further results
23.1,COc1cc(C=O)c(OCc2ccnc3cccnc23)cn1,
4,COc1cc(C=O)c(OCc2cc3ccccc3nc2Cl)cn1,
31.8,COc1cc(C=O)c(OCc2cccnc2-n2cccn2)cn1,
40.2,COc1cc(C=O)c(OCc2nccc3ccccc23)cn1,
32.7,COc1cc(C=O)c(OCc2cccnc2-c2ccnn2CCO)cn1,Activity [2]: 64.7%; Activity [3]: 105%
37,COc1cc(C=O)c(OCc2cccc3ocnc23)cn1,
36,COc1cc(C=O)c(OCc2cccc3ncccc23)cn1,
11.7,COc1cc(C=O)c(OCc2cc(Br)cn3ccnc23)cn1,
40.2,COc1cc(C=O)c(OCc2cccnc2-c2ccn[nH]2)cn1,Activity [2]: 19.2%
11.2,COc1cc(C=O)c(OCc2cncc(-c3ccnn3C)c2)cn1,
14.2,COc1cc(C=O)c(OCc2cc3ccccc3nc2-c2ccn[nH]2)cn1,
44.4,COc1cc(C=O)c(OCc2cccn3ccnc23)cn1,
